From ChEMBL document CHEMBL4011622, “The Structure-Activity Relationship of a Tetrahydroisoquinoline Class of N-Methyl-d-Aspartate Receptor Modulators that Potentiates GluN2B-Containing N-Methyl-d-Aspartate Receptors” (J Med Chem, 2017)
pEC50: −log10 of the molar value.

Experiments:
[1] = biological target: Glutamate NMDA receptor; Grin1/Grin2b (Rattus norvegicus) (UniProt P35439+Q00960); experiment: Positive allosteric modulation of recombinant rat GluN1/GluN2B receptor expressed in xenopus laevis oocyte assessed as potentiation of glutamate and glycine-induced current response at 30 uM at holding potential -40mV by two electrode voltage clamp method relative to control
How it was run: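 Two-electrode voltage clamp at -40 mV, 23°C, pH 7.4 Ba²⁺ recording solution, on Xenopus oocytes expressing rat NMDA receptors. Currents were evoked by 100 µM glutamate plus 30 µM glycine, with compound co-applied (DMSO 0.05–0.5% final). […] Each compound used at least 4 oocytes from at least 2 frogs.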

[2] = biological target: Glutamate NMDA receptor; Grin1/Grin2c (Rattus norvegicus) (UniProt P35439+Q00961); experiment: Positive allosteric modulation of recombinant rat GluN1/GluN2C receptor expressed in xenopus laevis oocyte assessed as potentiation of glutamate and glycine-induced current response at 30 uM at holding potential -40mV by two electrode voltage clamp method relative to control
How it was run: (§1)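 Two-electrode voltage clamp at -40 mV, 23°C, pH 7.4 Ba²⁺ recording solution, on Xenopus oocytes expressing rat NMDA receptors. Currents were evoked by 100 µM glutamate plus 30 µM glycine, with compound co-applied (DMSO 0.05–0.5% final). Each compound used at least 4 oocytes from at least 2 frogs.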

[3] = biological target: Ionotropic glutamate receptor NMDA 1/2D (Rattus norvegicus) (UniProt P35439+Q62645); experiment: Positive allosteric modulation of recombinant rat GluN1/GluN2D receptor expressed in xenopus laevis oocyte assessed as potentiation of glutamate and glycine-induced current response at 30 uM at holding potential -40mV by two electrode voltage clamp method relative to control; how it was run: as §1
[4] = biological target: Glutamate NMDA receptor; Grin1/Grin2b (Rattus norvegicus, UniProt P35439+Q00960); experiment: Positive allosteric modulation of recombinant rat GluN1/GluN2B receptor expressed in xenopus laevis oocyte assessed as potentiation of glutamate and glycine-induced current response at holding potential -40mV by two electrode voltage clamp method; how it was run: as §1
[5] = biological target: Glutamate NMDA receptor; Grin1/Grin2c (Rattus norvegicus, UniProt P35439+Q00961); experiment: Positive allosteric modulation of recombinant rat GluN1/GluN2C receptor expressed in xenopus laevis oocyte assessed as potentiation of glutamate and glycine-induced current response at holding potential -40mV by two electrode voltage clamp method; how it was run: as §1
[6] = biological target: Ionotropic glutamate receptor NMDA 1/2D (Rattus norvegicus, UniProt P35439+Q62645); experiment: Positive allosteric modulation of recombinant rat GluN1/GluN2D receptor expressed in xenopus laevis oocyte assessed as potentiation of glutamate and glycine-induced current response at holding potential -40mV by two electrode voltage clamp method; how it was run: as §1

| Structure (SMILES) | Activity [1] | Activity [2] | Activity [3] | Emax [1] | Emax [2] | Emax [3] | pEC50 [4] | pEC50 [5] | pEC50 [6] |
| --- | --- | --- | --- | --- | --- | --- | --- | --- | --- |
| CC(C)Oc1ccc2c(c1)CCN(C(=O)c1cccc(F)c1)C2COc1ccc(OC(F)(F)F)cc1 (configuration not stated) | 124% | 154% | 136% | 123% | 157% | 137% | 5.49 | 5.60 | 5.39 |
| COc1ccc(OCC2c3ccc(OC(C)C)cc3CCN2C(=O)c2cccc([N+](=O)[O-])c2)cc1 (configuration not stated) | 198% | 337% | 335% | 203% | 358% | 351% | 5.28 | 5.55 | 5.47 |
| COc1ccc(OCC2c3ccc(OC(C)C)cc3CCN2C(=O)c2cccc(F)c2)cc1 (configuration not stated) | – | – | – | – | – | – | 4.44 | – | – |
| CCOc1ccc(OCC2c3ccc(N4CCOCC4)cc3CCN2C(=O)c2cccc(Cl)c2)cc1 (configuration not stated) | 127% | 133% | 104% | – | – | – | – | – | – |
| COc1ccc(OCC2c3ccc(N4CCCCC4)cc3CCN2C(=O)c2cccc(Cl)c2)cc1 (configuration not stated) | 213% | 289% | 418% | 221% | 313% | 464% | 5.31 | 5.64 | 5.40 |
| CCOc1ccc(OCC2c3ccc(OCC)cc3CCN2C(=O)c2cccc(F)c2)cc1 (configuration not stated) | 94% | 77% | 67% | – | – | – | – | – | – |
| COc1ccc(OCC2c3ccc(NC(C)C)cc3CCN2C(=O)c2cccc(Cl)c2)cc1 (configuration not stated) | 138% | 239% | 333% | 141% | 261% | 363% | 5.03 | 5.33 | 5.29 |
| CCOc1ccc(OCC2c3ccc(OC(C)C)cc3CCN2C(=O)c2cccc(C(F)(F)F)c2)cc1 (configuration not stated) | – | – | – | – | – | – | 5.62 | 5.89 | – |
| CCOc1ccc(OCC2c3ccc(OCC(C)C)cc3CCN2C(=O)c2cccc(F)c2)cc1 (configuration not stated) | 332% | 309% | 351% | 342% | 325% | 364% | 5.60 | 5.51 | 5.47 |
| CCOc1ccc(OCC2c3ccc(OC(C)C)cc3CCN2C(=S)c2cccc(Br)c2)cc1 (configuration not stated) | – | – | – | 174% | 166% | 135% | 6.47 | 6.03 | 6.55 |
| COc1ccc(OCC2c3ccc(N(C)C(C)C)cc3CCN2C(=O)c2cccc(Cl)c2)cc1 (configuration not stated) | 228% | 404% | 500% | 235% | 424% | 549% | 5.23 | 5.70 | 5.40 |
| CC(C)Oc1ccc(OCC2c3ccc(OC(C)C)cc3CCN2C(=O)c2cccc(Cl)c2)cc1 (configuration not stated) | 159% | 134% | 111% | 160% | 138% | – | 5.42 | 5.77 | – |
| CCC(CC)Oc1ccc2c(c1)CCN(C(=O)c1cccc(Cl)c1)C2COc1ccc(OC)cc1 (configuration not stated) | 331% | 286% | 381% | 344% | 294% | 390% | 5.74 | 5.80 | 5.77 |
| COc1ccc(OCC2c3ccc(OC(C)C)cc3CCN2C(=O)c2cccc(N)c2)cc1 (configuration not stated) | 106% | 105% | 107% | – | – | – | – | – | – |
| CC(C)Oc1ccc2c(c1)CCN(C(=O)c1cccc(Cl)c1)C2COc1ccc(OC(F)(F)F)cc1 (configuration not stated) | 130% | 189% | 150% | 130% | 192% | 152% | 5.85 | 5.82 | 5.77 |
| CC(C)Oc1ccc(OCC2c3ccc(OC(C)C)cc3CCN2C(=O)c2cccc(F)c2)cc1 (configuration not stated) | 179% | 133% | 103% | 185% | 135% | – | 5.15 | 5.57 | – |
| COc1ccc(OCC2c3ccc(N(C)C)cc3CCN2C(=O)c2cccc(Br)c2)cc1 (configuration not stated) | 99% | 285% | 307% | – | 293% | 327% | – | 5.62 | 5.42 |
| COc1ccc(OCC2c3ccc(OC(C)C)cc3CCN2C(=O)c2cccc(O)c2)cc1 (configuration not stated) | 98% | 117% | 105% | – | – | – | – | – | – |
| CC(C)Oc1ccc(OCC2c3ccc(OC(C)C)cc3CCN2C(=O)c2cccc(C(F)(F)F)c2)cc1 (configuration not stated) | – | – | – | 157% | 132% | – | 5.82 | 6.04 | – |
| COc1cccc(OCC2c3ccc(OC(C)C)cc3CCN2C(=O)c2cccc(Cl)c2)c1 (configuration not stated) | 99% | 132% | 125% | – | 132% | 125% | – | 5.21 | 5.27 |
| COc1ccc(OCC2c3ccc(OCC(C)C)cc3CCN2C(=O)c2cccc(Cl)c2)cc1 (configuration not stated) | – | – | – | – | – | – | 5.82 | 6.05 | 5.85 |
| CCOc1ccc(OCC2c3ccc(OCC)cc3CCN2C(=O)c2cccc(Cl)c2)cc1 (configuration not stated) | 104% | 91% | 75% | – | – | – | – | – | – |
| COc1ccc(OCC2c3ccc(OC(C)C)cc3CCN2C(=O)c2cccc(C(F)(F)F)c2)cc1 (configuration not stated) | – | – | – | – | – | – | 5.21 | 5.77 | 5.57 |
| COc1ccc(OCC2c3ccc(N(C)C)cc3CCN2C(=O)c2cccc(Cl)c2)cc1 (configuration not stated) | 127% | 288% | 322% | – | 315% | 349% | – | 5.40 | 5.36 |

Results, then the compound that gave them:

| Activity [1] | Activity [2] | Activity [3] | Emax [1] | Emax [2] | Emax [3] | pEC50 [4] | pEC50 [5] | pEC50 [6] | Structure (SMILES) |
| --- | --- | --- | --- | --- | --- | --- | --- | --- | --- |
| 112% | 92% | 92% | – | – | – | – | – | – | CCOc1ccc(OCC2c3ccc(OC(C)C)cc3CCN2C(=O)c2cccc(-c3ccccc3)c2)cc1 (configuration not stated) |
| 61% | 68% | 55% | – | – | – | – | – | – | CCOc1ccc(OCC2c3ccc(OC(C)C)cc3CCN2C(=O)c2ccccc2F)cc1 (configuration not stated) |
| 78% | 67% | 43% | – | – | – | – | – | – | CCOc1ccc(OCC2c3ccc(OC(C)C)cc3CCN2C(=O)c2cccc(C)c2)cc1 (configuration not stated) |
| 163% | 251% | 244% | 182% | 290% | 288% | 4.92 | 5.02 | 4.96 | COc1ccc(OCC2c3ccc(OC(C)C)cc3CCN2C(=O)c2ccc(Cl)cc2)cc1 (configuration not stated) |
| 110% | 138% | 114% | – | – | – | – | – | – | COc1ccc(OCC2c3ccc(OC(C)C)cc3CCN2C(=O)c2ccc(OC)cc2)cc1 (configuration not stated) |
| 112% | 101% | 88% | – | – | – | – | – | – | CCOc1ccc(OCC2c3ccc(OC(C)C)cc3CCN2C(=O)c2ccc(Cl)cc2)cc1 (configuration not stated) |
| 88% | 83% | 69% | – | – | – | – | – | – | CCOc1ccc(OCC2c3ccc(OC(C)C)cc3CCN2C(=O)c2ccccc2)cc1 (configuration not stated) |
| 169% | 159% | 133% | 170% | 162% | 137% | 5.66 | 5.89 | 5.66 | CCOc1ccc(OCC2c3ccc(OC(C)C)cc3CCN2C(=O)c2ccc(F)c(Cl)c2)cc1 (configuration not stated) |
| 118% | 107% | 90% | – | – | – | – | – | – | CCOc1ccc(OCC2c3ccc(OC(C)C)cc3CCN2C(=O)c2ccc(F)cc2)cc1 (configuration not stated) |
| 172% | 145% | 133% | 173% | 150% | 137% | 5.43 | 5.74 | 5.54 | CCOc1ccc(OCC2c3ccc(OC(C)C)cc3CCN2C(=O)c2ccc(F)c(F)c2)cc1 (configuration not stated) |
| 136% | 133% | 98% | 137% | 135% | – | 5.47 | 5.74 | – | CCOc1ccc(OCC2c3ccc(OC(C)C)cc3CCN2C(=O)c2cccc(Br)c2)cc1 (configuration not stated) |
| 89% | 65% | 44% | – | – | – | – | – | – | CCOc1ccc(OCC2c3ccc(OC(C)C)cc3CCN2C(=O)c2cccc(OC)c2)cc1 (configuration not stated) |
| 147% | 104% | 91% | 152% | – | – | 5.14 | – | – | CCOc1ccc(OCC2c3ccc(OC(C)C)cc3CCN2C(=O)c2cccc(F)c2)cc1 (configuration not stated) |
| 67% | 93% | 79% | – | – | – | – | – | – | CCOc1ccc(OCC2c3ccc(OC(C)C)cc3CCN2C(=O)c2ccccc2Cl)cc1 (configuration not stated) |
